In ChEMBL document CHEMBL3992520, “Development of the First Two-Pore Domain Potassium Channel TWIK-Related K+ Channel 1-Selective Agonist Possessing in Vivo Antinociceptive Activity” (J Med Chem, 2017):

Assays:
Mus musculus [1] = test: Antinociceptive activity in TREK1 deficient C57Bl/6J mouse assessed as increase in thermal-stimulus induced paw withdrawal latency at 60 mg/kg, sc measured after 30 mins by hot plate method relative to control; assay type: functional
In short: (§1)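 TREK-1−/− and wild-type C57Bl/6J littermates came from heterozygous crosses, n=7. Dose was 60 mg/kg s.c. The 52 °C hotplate measured paw-lick latency, 30 s cut-off, with baseline from two stable pre-dose latencies.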

Mus musculus [2] = test: Antinociceptive activity in CD1 mouse assessed as increase in thermal-stimulus induced paw withdrawal latency at 3 mg/kg, sc measured after 30 mins by hot plate method relative to control; assay type: functional
In short: (§2)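 Male CD1 mice (20–25 g), groups of 8, scored blind. After 5 min on a room-temperature plate, mice are placed on a 52 °C hotplate. Latency is the time to licking of fore- or hindpaws or flicking of hindpaws, with a 30 s cut-off. Two consecutive stable baseline latencies are taken, then latency is read 30 and 45 min after s.c. injection. % effect = (post − pre)/pre × 100.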

Mus musculus [3] = test: In vivo activation of TREK1 in C57Bl/6J mouse assessed as increase in thermal-stimulus induced paw withdrawal latency at 60 mg/kg, sc measured after 45 mins by hot plate method relative to control; assay type: functional; in short: as §1
Mus musculus [4] = test: Antinociceptive activity in TREK1 deficient C57Bl/6J mouse assessed as increase in thermal-stimulus induced paw withdrawal latency at 60 mg/kg, sc measured after 45 mins by hot plate method relative to control; assay type: functional; in short: as §1
Mus musculus [5] = test: Antinociceptive activity in wild-type C57Bl/6J mouse assessed as increase in thermal-stimulus induced paw withdrawal latency at 60 mg/kg, sc measured after 45 mins by hot plate method relative to control; assay type: functional; in short: as §1
Mus musculus [6] = test: Antinociceptive activity in CD1 mouse assessed as increase in thermal-stimulus induced paw withdrawal latency at 3 mg/kg, sc measured after 45 mins by hot plate method relative to control; assay type: functional; in short: as §2
Mus musculus [7] = test: In vivo activation of TREK1 in C57Bl/6J mouse assessed as increase in thermal-stimulus induced paw withdrawal latency at 60 mg/kg, sc measured after 30 mins by hot plate method relative to control; assay type: functional; in short: as §1
Mus musculus [8] = test: Antinociceptive activity in wild-type C57Bl/6J mouse assessed as increase in thermal-stimulus induced paw withdrawal latency at 60 mg/kg, sc measured after 30 mins by hot plate method relative to control; assay type: functional; in short: as §1
[9] = molecular target: T1, Potassium channel subfamily K member 2 (Homo sapiens) (UniProt O95069); test: Agonist activity at human TREK1 expressed in HEK293 cells assessed as increase in K+ current at 100 uM measured at +60 mV by whole-cell patch clamp method relative to control; assay type: cell-based
T1 sequence (whole entry): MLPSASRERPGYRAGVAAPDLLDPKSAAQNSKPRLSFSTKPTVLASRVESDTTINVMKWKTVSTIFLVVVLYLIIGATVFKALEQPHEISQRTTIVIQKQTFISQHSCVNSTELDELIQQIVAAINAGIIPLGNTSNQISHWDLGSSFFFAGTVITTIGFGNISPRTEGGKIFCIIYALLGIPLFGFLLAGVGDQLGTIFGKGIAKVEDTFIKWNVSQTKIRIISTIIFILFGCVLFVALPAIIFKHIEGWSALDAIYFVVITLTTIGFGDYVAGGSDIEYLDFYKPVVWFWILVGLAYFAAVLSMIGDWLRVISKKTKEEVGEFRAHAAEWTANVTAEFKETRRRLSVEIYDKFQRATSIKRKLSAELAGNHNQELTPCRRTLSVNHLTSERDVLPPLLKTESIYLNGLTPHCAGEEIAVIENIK
In short: (§3)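 Human TREK-1 (kcnk2) in pIRES2-eGFP was stably expressed in HEK-293 cells under G418 selection, and cells were used 4–48 h after plating. Bath (mM): 140 NaCl, 10 TEA-Cl, 5 KCl, 3 MgCl2, 1 CaCl2, 10 HEPES, pH 7.4. Pipette (mM): 155 KCl, 3 MgCl2, 5 EGTA, 10 HEPES, pH 7.2. Holding was −80 mV, with a step to −100 mV then a 400 ms ramp to +60 mV every 5 s. Read-out was the ratio Imax/I0 taken from I/V curves. Stocks were 20 mM in DMSO.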

Liver [10] = test: Drug level in rat liver microsomes treated with at 40 mM (E)-ethyl 2-cyano-3-(3,4-dihydroxyphenyl)acrylate measured after 24 hrs by HPLC analysis; assay type: ADME, microsome; conditions: 40000 µM
In short: (§4)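 Incubation mix: rat liver microsomes (20 mg/mL stock), phosphate buffer pH 7.4 and NADPH (40 mM stock). Drug was added from a 40 mM DMSO stock. Samples were vortexed and incubated at 37 °C with stirring.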

Mus musculus [11] = test: Antinociceptive activity in CD1 mouse assessed as increase in thermal-stimulus induced paw withdrawal latency at 60 mg/kg, sc measured after 30 mins by hot plate method relative to control; assay type: functional
In short: (§5)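 Male CD1 mice (20-25 g), n=8 per group, given 60 mg/kg s.c. After 5 min acclimatization on a plate at room temperature, mice were placed on a 52 °C hotplate. Latency to forepaw or hindpaw licking or hindpaw flicking was recorded, with a 30 s cut-off. Latency was taken after two consecutive stable baselines, then 30 and 45 min post-dose. Effect = (postdrug − predrug latency)/predrug latency ×100.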

Mus musculus [12] = test: Antinociceptive activity in CD1 mouse assessed as increase in thermal-stimulus induced paw withdrawal latency at 60 mg/kg, sc measured after 45 mins by hot plate method relative to control; assay type: functional; in short: as §5
[13] = molecular target: T1, Potassium channel subfamily K member 2 (Homo sapiens); test: Agonist activity at human TREK1 expressed in xenopus oocytes assessed as increase in K+ current at 20 uM measured at 0 mV by double microelectrode method relative to control; assay type: cell-based
[14] = molecular target: T1, Potassium channel subfamily K member 2 (Homo sapiens); test: Agonist activity at human TREK1 expressed in HEK293 cells assessed as increase in K+ current at 20 uM measured at +60 mV by whole-cell patch clamp method relative to control; assay type: cell-based; in short: as §3
[15] = Half life in rat liver microsomes at 40 mM in presence of NADPH-cofactor by HPLC analysis; assay type: ADME, microsome
Liver [16] = test: Drug metabolism in rat liver microsomes assessed as (E)-2-cyano-3-(1H-indol-2-yl)acrylic acid formation at 40 mM in presence of NADPH-cofactor measured after 24 hrs by HPLC analysis; assay type: ADME, microsome; conditions: 40000 µM; in short: as §4
Mus musculus [17] = test: Antinociceptive activity in CD1 mouse assessed as inhibition of acetic acid-induced writhes at 10 mg/kg, sc pretreated for 15 mins followed by acetic acid challenge measured within 20 mins relative to control; assay type: functional
In short: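 Male CD1 mice (20-25 g), n=8 per group, dosed at 10 mg/kg s.c. or with vehicle (5% Tween 80 in 0.9% saline). Dosing was 15 min before i.p. 0.6% acetic acid (10 mL/kg). Abdominal writhes were counted for 20 min. Effect = (mean control writhes − mean test writhes)/mean control writhes ×100.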

[18] = molecular target: T2, Potassium channel subfamily K member 2 (Bos taurus) (UniProt Q8HY88); test: Agonist activity at TREK1 in bovine AZF cells assessed as increase in K+ current at 40 uM by whole-cell patch clamp method relative to control; assay type: cell-based
T2 sequence (whole entry): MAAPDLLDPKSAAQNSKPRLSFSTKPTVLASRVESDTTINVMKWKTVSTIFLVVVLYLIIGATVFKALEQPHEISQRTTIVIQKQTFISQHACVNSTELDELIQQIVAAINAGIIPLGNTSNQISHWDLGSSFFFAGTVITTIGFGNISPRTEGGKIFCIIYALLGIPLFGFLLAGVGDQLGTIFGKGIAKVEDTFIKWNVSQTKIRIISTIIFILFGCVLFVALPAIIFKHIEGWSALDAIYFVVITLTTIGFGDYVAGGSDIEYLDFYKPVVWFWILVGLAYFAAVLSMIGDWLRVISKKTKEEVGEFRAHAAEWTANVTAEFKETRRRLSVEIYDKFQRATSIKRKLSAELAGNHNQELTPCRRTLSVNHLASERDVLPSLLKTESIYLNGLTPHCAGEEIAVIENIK

Liver [19] = test: Drug metabolism in rat liver microsomes assessed as (E)-2-Cyano-3-(3,4-dihydroxyphenyl)acrylic acid formation at 40 mM in presence of NADPH-cofactor measured after 24 hrs by HPLC analysis; assay type: ADME, microsome; conditions: 40000 µM; in short: as §4
[20] = molecular target: T1, Potassium channel subfamily K member 2 (Homo sapiens); test: Agonist activity at human TREK1 expressed in HEK293 cells assessed as increase in K+ current at 10 uM measured at +60 mV by whole-cell patch clamp method relative to control; assay type: cell-based; in short: as §3
[21] = molecular target: T3, Potassium channel subfamily K member 4 (Homo sapiens) (UniProt Q9NYG8); test: Agonist activity at TRAAK (unknown origin) expressed in HEK293 cells assessed as increase in K+ current at 10 uM measured at +60 mV by whole-cell patch clamp method relative to control; assay type: cell-based
T3 sequence (whole entry): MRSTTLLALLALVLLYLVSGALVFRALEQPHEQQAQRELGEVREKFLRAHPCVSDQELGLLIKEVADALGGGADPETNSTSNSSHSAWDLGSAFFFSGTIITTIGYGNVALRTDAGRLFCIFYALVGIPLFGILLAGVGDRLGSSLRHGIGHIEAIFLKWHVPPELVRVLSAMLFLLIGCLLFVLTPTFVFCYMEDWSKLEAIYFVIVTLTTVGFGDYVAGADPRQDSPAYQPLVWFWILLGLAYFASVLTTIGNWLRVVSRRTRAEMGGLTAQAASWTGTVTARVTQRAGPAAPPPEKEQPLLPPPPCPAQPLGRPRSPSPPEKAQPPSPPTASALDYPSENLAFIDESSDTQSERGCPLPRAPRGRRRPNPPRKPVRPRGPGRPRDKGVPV

[22] = molecular target: Potassium channel subfamily K member 9 (Homo sapiens) (UniProt Q9NPC2); test: Agonist activity at TASK3 (unknown origin) expressed in HEK293 cells assessed as increase in K+ current at 10 uM measured at +60 mV by whole-cell patch clamp method relative to control; assay type: cell-based
[23] = molecular target: T4, Potassium channel subfamily K member 10 (Homo sapiens) (UniProt P57789); test: Agonist activity at TREK-2 (unknown origin) expressed in HEK293 cells assessed as increase in K+ current at 10 uM measured at +60 mV by whole-cell patch clamp method relative to control; assay type: cell-based
T4 sequence (whole entry): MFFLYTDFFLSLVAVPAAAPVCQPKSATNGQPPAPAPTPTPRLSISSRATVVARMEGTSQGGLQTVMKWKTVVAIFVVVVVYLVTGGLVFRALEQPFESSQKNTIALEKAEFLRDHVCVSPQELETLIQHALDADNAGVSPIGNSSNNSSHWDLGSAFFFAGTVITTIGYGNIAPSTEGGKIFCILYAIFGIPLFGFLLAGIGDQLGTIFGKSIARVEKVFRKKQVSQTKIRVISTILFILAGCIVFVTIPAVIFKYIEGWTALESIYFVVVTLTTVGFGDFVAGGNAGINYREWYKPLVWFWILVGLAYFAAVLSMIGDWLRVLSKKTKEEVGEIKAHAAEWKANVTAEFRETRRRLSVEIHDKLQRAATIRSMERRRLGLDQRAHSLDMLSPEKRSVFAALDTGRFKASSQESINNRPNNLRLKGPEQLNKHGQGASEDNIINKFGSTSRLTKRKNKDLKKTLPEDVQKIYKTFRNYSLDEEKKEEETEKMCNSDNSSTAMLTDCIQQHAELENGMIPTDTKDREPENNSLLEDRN

Chain of Potassium channel subfamily K member 9 (Homo sapiens) (Q9NPC2 whole entry): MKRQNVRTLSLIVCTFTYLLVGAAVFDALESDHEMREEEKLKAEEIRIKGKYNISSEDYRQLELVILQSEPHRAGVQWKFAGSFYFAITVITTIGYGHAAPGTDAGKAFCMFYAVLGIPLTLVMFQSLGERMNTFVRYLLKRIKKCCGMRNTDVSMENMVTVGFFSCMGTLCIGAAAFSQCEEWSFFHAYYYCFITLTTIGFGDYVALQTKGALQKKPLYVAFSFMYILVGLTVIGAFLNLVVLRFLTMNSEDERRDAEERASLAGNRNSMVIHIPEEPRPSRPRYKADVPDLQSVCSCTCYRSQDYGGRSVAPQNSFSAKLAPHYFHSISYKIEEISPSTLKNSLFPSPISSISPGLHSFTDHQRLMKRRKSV

Structure (SMILES)	Activity (Mus musculus [1]) [%]	Activity (Mus musculus [3]) [%]	Activity (Mus musculus [4]) [%]	Activity (Mus musculus [5]) [%]	Activity (Mus musculus [7]) [%]	Activity (Mus musculus [8]) [%]	fold change (FC) [9]	Activity (Mus musculus [11]) [%]	Activity (Mus musculus [12]) [%]	fold change (FC) [13]	half-life [15] [min]	inhibition in vivo at 10 mg/kg (Mus musculus [17]) [%]	other results
CN1CC[C@]23c4c5ccc(O)c4O[C@H]2[C@@H](O)C=C[C@H]3[C@H]1C5 [MORPHINE]	86.7	24.3	94.6	124.5	12.6	98.6							Activity (Mus musculus [2]): 185%; Activity (Mus musculus [6]): 159.7%
N#C/C(=C\c1ccc(O)c(O)c1)C(=O)O							1.5	21.4	59.4	1.23			Drug metabolism (Liver [10]): Metabolite_Detected
CCOC(=O)/C(C#N)=C/c1cc2ccccc2[nH]1								33.3	32.7		< 4	88.4	fold change (FC) [14]: 4.71; Drug metabolism (Liver [16]): Metabolite_Detected
CCOC(=O)/C(C#N)=C/c1ccc(O)c(O)c1							1.54	34.6	21.8	2.76	< 4	57.8	fold change (FC) [18]: 1; Drug metabolism (Liver [19]): Metabolite_Detected
N#C/C(=C\c1cc2ccccc2[nH]1)C(=O)Nc1ccccc1	18.7	0	51.2	39.2	33	27.9		49.5	49.5			52	fold change (FC) [20]: 2.16 to 2.2; fold change (FC) [21]: 0.9; fold change (FC) [22]: 1.2; fold change (FC) [23]: 1.6
